TRPML3 agonist: agonists of human TRPML3 channel. Q8TDD5. HEK293 TRPML3-YFP, Fluo-8 calcium fluorescence; 100% = the carbachol control signal. activation, % at 3 µM. actives 0.29% (n = 220,000);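 active means activation above its plate's cutoff, the mean activation of the plate's test wells plus 3 SD, cut at about 12% in these data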;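 further: 0% = DMSO only wells and 100% = carbachol wells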
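Test system – HEK293 line with stable expression of human TRPML3-YFP channel · Control set – carbachol 87 µM final as high control (100%), DMSO as low control (0%) · Signal – Fluo-8 calcium dye fluorescence, ex 470-495, em 515-575 nm · Incubation – 1-h 37 °C dye load, 5-s basal, 120-s post-compound reads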
V1R ag counter: activates human V1a receptor in oxytocin agonist counter-screen; actives 0.25% (n = 320,000); activation, % at 3 µM; CHO-V1R cells, Fluo-8 calcium fluorescence, agonist mode; 0% DMSO, 100% 3 nM vasopressin; P37288;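 active means activation above the mean activation of all tested compounds plus 3 SD, per screening run, cut at about 20% in these data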;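 further: signal is peak over basal fluorescence ratio across a 100 second FLIPR read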
Target sequence (P37288 whole entry, looked up): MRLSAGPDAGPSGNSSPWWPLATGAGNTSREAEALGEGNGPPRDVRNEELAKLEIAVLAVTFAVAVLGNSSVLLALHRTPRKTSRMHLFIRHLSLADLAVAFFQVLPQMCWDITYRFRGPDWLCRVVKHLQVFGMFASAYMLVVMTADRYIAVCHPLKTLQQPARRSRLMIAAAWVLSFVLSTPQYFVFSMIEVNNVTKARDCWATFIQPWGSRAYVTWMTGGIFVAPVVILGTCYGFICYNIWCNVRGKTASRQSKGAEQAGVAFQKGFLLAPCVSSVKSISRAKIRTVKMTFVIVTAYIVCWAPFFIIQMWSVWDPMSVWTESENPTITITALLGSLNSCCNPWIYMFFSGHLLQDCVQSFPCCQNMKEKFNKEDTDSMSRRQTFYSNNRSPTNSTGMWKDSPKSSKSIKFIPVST
OXTR ag: human OXTR agonism; P30559; CHO-OTR cells, Fluo-8 calcium fluorescence; normalized: DMSO 0%, oxytocin 100%; activation, % at 3 µM; actives 0.32% (n = 320,000);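 active means activation above the mean of all tested compounds plus 3 SD, cutoff set per screening run, cut at about 20% in these data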;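 further: peak over basal fluorescence ratio from a 100 s FLIPR kinetic read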
TRPN1 ag: zebrafish TRPN1 (NompC) channel agonism. actives 0.18% (n = 220,000). HEK293 zebrafish TRPN1-YFP, Fluo-8 calcium fluorescence; 100% = response to 87 µM carbachol. activation, % at 3 µM;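 active means activation above its plate's cutoff, the mean activation of test wells on that plate plus 3 SD, cut at about 19% in these data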;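 further: 0% = DMSO alone and 100% = 87 µM carbachol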
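Material – zebrafish TRPN1-YFP in HEK293 cells · Doses – 3 µM single point · Schedule – dye 1 h 37 °C plus 30 min RT · Signal – Fluo-8 calcium fluorescence, excitation 470-495 nm, emission 515-575 nm · Read-out – % activation versus carbachol response · Control set – carbachol high, DMSO low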
OXTR potentiate: potentiators of human oxytocin receptor; CHO-OTR cells, Fluo-8 calcium fluorescence, potentiator mode; 0% = oxytocin EC15, 100% = EC100; activation, % at 3 µM; AID 2445; actives 0.061% (n = 320,000); P30559;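 active means activation above that plate's cutoff, the mean activation of tested compounds plus 3 SD, cut at about 6.6% in these data, passing the limit was not always enough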;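 further: 100% uses oxytocin at 75 nM as the full agonist control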
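Replication – single well per compound, singlicate · Assay system – CHO cell line stably expressing human OTR · Timing – 6 min pre-incubation, 100 s read · Measure – normalized max/min fluorescence ratio, % activation · Doses – 3.0 µM, one dose · Detection – Fluo-8 calcium dye fluorescence · Probe or stimulus – oxytocin near EC15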
OXTR pot cf: human OXTR potentiation, confirmation. shares compounds with OXTR potentiate. CHO-OTR cells, Fluo-8 calcium fluorescence; scaled from low-dose to maximal oxytocin. activation, % at 3 µM. 180 tested, under 10 active;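 active means mean percent activation over triplicates above a cutoff set from solvent-only control plates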;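 further: compounds tested in the presence of an EC15 dose of oxytocin; 0% = EC15 oxytocin with DMSO and 100% = EC100 oxytocin with DMSO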
Starred values were filed as active, the others as inactive. Only some compounds are listed: those with a hit (about 0.55% of all), similar ones and a draw of the others.

`CCCCn1c(-c2ccoc2C)n[nH]c1=S` gave TRPML3 agonist 0, V1R ag counter 0, OXTR ag 1, TRPN1 ag -1, OXTR potentiate 10* and OXTR pot cf -7.
For O=c1c2[nH]c3ccccc3c2ncn1CCC1=CCCCC1 the results were TRPML3 agonist 2, V1R ag counter -1, OXTR ag -1, TRPN1 ag 0 and OXTR potentiate -5.
`Cc1ccccc1-c1nc(CN(C)C(C)c2ccon2)c(C)o1` (centres undefined) gave TRPML3 agonist 0, V1R ag counter -1, OXTR ag -1, TRPN1 ag -1, OXTR potentiate 13* and OXTR pot cf -1.
O=C(CSc1ccc(-c2ccco2)nn1)c1ccccc1 was read as TRPML3 agonist -1, V1R ag counter 0, OXTR ag -2, TRPN1 ag -1 and OXTR potentiate -1.
CCOc1ccc(S(=O)(=O)NCCCl)cc1 was read as TRPML3 agonist 0, V1R ag counter 1, OXTR ag -1, TRPN1 ag -1 and OXTR potentiate -16.
For COc1ccc(-n2ccnc2SCC(=O)NO)cc1 the results were TRPML3 agonist 0, V1R ag counter 0, OXTR ag 0, TRPN1 ag 0 and OXTR potentiate -3.
Screening CC(C)(C)OC(=O)C[C@H]1C/C=C\C[C@@H](CC(=O)N(CCO)Cc2ccccc2)C(=O)N[C@H](Cc2ccccc2)COC1=O returned V1R ag counter 0, OXTR ag -1 and OXTR potentiate -5.
COc1ccc(NS(=O)(=O)c2cccc(C(=O)N/N=C/c3cn(-c4ccccc4)nc3-c3ccc(OC)cc3)c2)cc1 was read as TRPML3 agonist 1, V1R ag counter 1, OXTR ag 1, TRPN1 ag 2, OXTR potentiate 8.9* and OXTR pot cf -3.
For Cc1cc(NCc2ccccc2)c2ccccc2n1 the results were V1R ag counter 4, OXTR ag 0 and OXTR potentiate -2.
Screening CC(C)CN(C(=O)CSc1nnc2ccccn12)C1CCS(=O)(=O)C1 (centres undefined) returned V1R ag counter 2, OXTR ag 1, OXTR potentiate 15* and OXTR pot cf -7.
Screening Cc1ccnc(NC(=O)c2ccc(OCC3CCCO3)cc2)c1 (centres undefined) returned V1R ag counter 0, OXTR ag 1 and OXTR potentiate -8.
`CC(=O)NC1=NN(C(C)=O)C(C)(CCS(=O)(=O)c2ccc(Br)cc2)S1` (centres undefined) gave TRPML3 agonist 0, V1R ag counter 1, OXTR ag 3, TRPN1 ag -1, OXTR potentiate 13* and OXTR pot cf -6.
`CCCN(c1nc(C)cc(OC)n1)S(=O)(=O)c1ccccc1` gave TRPML3 agonist 1, V1R ag counter -1, OXTR ag -2, TRPN1 ag -3, OXTR potentiate 13* and OXTR pot cf -4.
`O=C(O)c1ccccc1NC(=O)C1CCCO1` (centres undefined) gave TRPML3 agonist 0, V1R ag counter 0, OXTR ag 1, TRPN1 ag 0, OXTR potentiate 12* and OXTR pot cf 1.
`O=C(NC(c1ccccc1)c1ccccc1)C1CCCC1` gave TRPML3 agonist 0, V1R ag counter -1, OXTR ag -2, TRPN1 ag 0, OXTR potentiate 12* and OXTR pot cf 0.
For CCOC(=O)C1=C(C)Nc2nc(SCC(=O)OC)nn2C1c1cc(F)cc(F)c1 (centres undefined) the results were TRPML3 agonist 1, V1R ag counter -1, OXTR ag -2, TRPN1 ag 0, OXTR potentiate 11* and OXTR pot cf -13.
CC(C)=C(NC(=O)c1ccccc1)C(=O)Nc1cccc(C)c1 was read as V1R ag counter 1, OXTR ag -1 and OXTR potentiate -3.
`O=C(CSc1ccc(-c2cccs2)nn1)NCCc1ccccc1` gave TRPML3 agonist 0, V1R ag counter 0, OXTR ag -2, TRPN1 ag -1 and OXTR potentiate -2.
CN(CC(=O)Nc1c(Cl)cccc1Cl)C(=O)c1cc(S(=O)(=O)N(C)C)ccc1N1CCCC1 was read as V1R ag counter 0, OXTR ag -1 and OXTR potentiate -3.
Screening COc1ccc(C(=O)NNC(=O)CSc2nnc(C3CC3)n2C)cc1 returned V1R ag counter 0, OXTR ag 2 and OXTR potentiate 7.
For Cc1coc2c(C)c3oc(=O)c(CCC(=O)NCCCN4CCCC4=O)c(C)c3cc12 the results were V1R ag counter -1, OXTR ag 0, OXTR potentiate 12* and OXTR pot cf -4.
For CN(C)C(=O)c1ccc(NC(=O)c2ccccc2Sc2ccccc2C#N)cc1 the results were TRPML3 agonist 0, V1R ag counter 1, OXTR ag 1, TRPN1 ag 1 and OXTR potentiate -2.
For Cc1c(C(=O)O)sc2nc(-c3cccs3)cc(C(F)(F)F)c12 the results were V1R ag counter 0, OXTR ag 0 and OXTR potentiate -10.
Screening CC(=O)Nc1ccc(-c2cn3c(n2)SCC3)cc1 returned V1R ag counter 1, OXTR ag 1 and OXTR potentiate -8.
CC1CCCCC1NC(=O)CCS(=O)(=O)c1cc2c(cc1Cl)NC(=O)CO2 (centres undefined) was read as V1R ag counter 0, OXTR ag 0, OXTR potentiate 25* and OXTR pot cf -3.
C[C@H](CCC(=O)O)[C@H]1CC[C@H]2[C@@H]3[C@H](O)C[C@@H]4C[C@H](O)CC[C@]4(C)[C@H]3CC[C@]12C was read as V1R ag counter 2, OXTR ag 2 and OXTR potentiate -14.
Screening CCOC(=O)C1=C(CNCCOc2ccc(OC)cc2)NC(=O)NC1c1ccc2c(c1)OCO2 (centres undefined) returned TRPML3 agonist -1, V1R ag counter -1, OXTR ag -1, TRPN1 ag -2, OXTR potentiate 10* and OXTR pot cf -10.
CCN1CCCC1CNC(=O)C(=O)Nc1cccc(OC)c1 (centres undefined) was read as TRPML3 agonist 0, V1R ag counter 1, OXTR ag 2, TRPN1 ag 1, OXTR potentiate 13* and OXTR pot cf -4.
Screening COc1ccc(CNC(=O)[C@H](C)NC(=O)C2CC(=O)N(c3ccc4c(c3)OCO4)C2)cc1 (some centres undefined) returned V1R ag counter 0, OXTR ag 0, OXTR potentiate 14* and OXTR pot cf -1.

Source: PubChem
